RORA act: activators of orphan receptor RORA, primary screen, cell-based, luminescence; Nuclear receptor ROR-alpha (Homo sapiens), P35398; CHO-K1 Gal4-RORA LBD luciferase reporter; percent increase over mock-subtracted basal signal; activation, % at 10 µM; 1.5% of 65,000 active; AID 560, 2006;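 active = activation above the mean of all tested compounds plus 3 SD, cut at about 49% in these data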;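 note: 0% = DMSO-treated RORA cells and 100% = added signal equal to DMSO minus mock-transfected cells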
SF-1 act: activators of human SF-1, primary screen, cell-based, CHO-K1, Gal4-SF-1 LBD, luciferase luminescence | Steroidogenic factor 1 (Homo sapiens), Q13285 | CHO-K1 Gal4-SF-1 LBD luciferase reporter; % increase over DMSO SF-1-specific signal | activation, % at 10 µM | 1.9% of 65,000 active;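 active = activation above the mean activation of all tested compounds plus 3 SD, cut at about 50% in these data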
Target sequence (Q13285 whole entry, looked up, the tested form may be a part): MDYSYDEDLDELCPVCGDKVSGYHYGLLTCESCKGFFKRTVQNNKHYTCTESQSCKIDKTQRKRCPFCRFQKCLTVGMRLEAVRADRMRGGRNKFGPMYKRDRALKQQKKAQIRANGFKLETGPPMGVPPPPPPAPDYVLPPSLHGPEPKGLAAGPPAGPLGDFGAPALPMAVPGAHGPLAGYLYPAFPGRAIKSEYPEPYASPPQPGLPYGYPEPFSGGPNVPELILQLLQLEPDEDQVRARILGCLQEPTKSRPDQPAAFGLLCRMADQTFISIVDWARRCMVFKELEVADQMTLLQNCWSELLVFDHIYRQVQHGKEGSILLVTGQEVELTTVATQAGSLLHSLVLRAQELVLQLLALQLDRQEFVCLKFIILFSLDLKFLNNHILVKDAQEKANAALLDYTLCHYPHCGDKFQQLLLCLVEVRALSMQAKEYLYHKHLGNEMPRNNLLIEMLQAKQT
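Material: Transient Gal4-SF-1 LBD reporter, CHO-K1 | Input: 4,000 cells/well | Dosing: One dose, 10 µM compound, 1% DMSO | Incubation: 20 h compound treatment, 37 °C | Detection: SteadyLite luciferase luminescence | Evaluation: Percent activation relative to DMSO median and mock-transfected background | Benchmarks: DMSO-treated SF-1-transfected cells as negative, DMSO-treated mock-transfected cells lacking SF-1 as background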
HEK293 NFkB inh: inhibitors of PMA/ionomycin-induced NF-kB reporter, primary screen, antigen receptor NF-kB inhibitor project, cell-based, HEK-293 luciferase reporter, luminescence; HEK-293 NF-kB luciferase reporter; inhibition, % at 3 µM; 0.21% of 62,000 active; AID 465, 2006;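 active = inhibition above the mean of all tested compounds plus 3 SD, cut at about 40% in these data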;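 note: 0% = stimulated DMSO wells and 100% = 10 µM reference inhibitor 5653914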
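Reagent: PMA plus ionomycin mix as NF-kB-activating stimulus. Assay system: NF-kB luciferase reporter HEK-293 cells. Technique: luminescence from luciferase substrate reagent. Incubation: 1 h compound pre-incubation, 16 h PMA/ionomycin at 37 °C. Benchmarks: DMSO only as uninhibited control, 10 µM reference inhibitor as full inhibition. Repeats: tested once.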
MT1-MMP txn act: MT1-MMP promoter reporter activation – cell-based, luciferase luminescence, primary screen; HT1080 MT1-MMP promoter luciferase reporter, overnight; active compounds read high; activation factor at 10 µM; 0.16% of 86,000 active; AID 750, 2007;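 active = activation factor of at least 2 for MT1-MMP transcription at 10 µM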
Jurkat tox 60K: cytotoxicity toward Jurkat T cells, primary screen, cytotoxicity control, cell-based, Jurkat E6.1, 60K MLSMR library; Jurkat E6.1 viability, ATP luminescence, 48 h; inhibition, % at 4 µM; 1.2% of 56,000 active;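 active = inhibition above the mean inhibition of all tested compounds plus 3 SD, cut at about 28% in these data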
Numbers without * were called inactive; / = not tested or not shown. A selection: hits, their analogues and other compounds. The true share with any hit is near 2.9%.

SMILES	RORA act	SF-1 act	HEK293 NFkB inh	MT1-MMP txn act	Jurkat tox 60K
CCOC(=O)C1CCCN(c2ncnc3c2cnn3-c2ccc(Cl)cc2)C1 (centres undefined)	14	16	-11	0.7	/
CC(C)(C)c1csc(NC(=O)c2ccc3nccnc3c2)n1	/	/	/	2*	/
CCOC(=O)N1CCN(c2ccc(C(=O)c3ccccc3)cc2F)CC1	58*	36	1	1.4	6
c1ccc(-c2ccccc2-c2nc(-c3cccnc3)no2)cc1	-10	0	1	1.2	5
Cc1onc(-c2ccccc2)c1C(=O)N1CCCN(C(=O)c2c(-c3ccccc3)noc2C)CC1	-4	-1	11	1	-2
Cc1cccc(-n2ncc3c(N4CC(C)CC(C)C4)ncnc32)c1 (centres undefined)	47	51*	-20	1.2	3
CCCOC(=O)c1sc2nc3c(cc2c1N)C(=O)CCC3	35	60*	-22	1.3	5
Clc1ccc(SCc2cn3ccsc3n2)cc1	30	58*	/	1.9	/
Cn1c(-c2ccc(F)cc2)cnc1SCC(=O)Nc1ccccc1N1CCOCC1	39	70*	-17	1	0
CCN(CC)S(=O)(=O)c1cc(C(=O)Nc2ccncc2)ccc1Cl	-24	-21	17	1	48*
COc1cccc2c(=O)c(C(=O)NCc3cccs3)c[nH]c12	26	119*	-20	1.7	2
CC(C)C(=O)Nc1nnc(CCN2CCOCC2)s1	/	/	/	1.2	/
NC(=O)c1c(NC(=O)Cc2cccs2)sc2c1CCC2	25	51*	1	1.1	-1
O=C(COC(=O)c1cnccn1)NCc1ccccc1	/	/	/	1.2	/
COc1ccccc1NC(=O)CN1C(=O)NC(CC(C)C)C1=O (centres undefined)	1	0	18	1.2	-3
COc1ccc(NS(=O)(=O)c2cc(C)ccc2C)cc1	40	23	23	1.1	74*
Nc1nc(CN2CCCCCC2)nc(Nc2ccccc2)n1	/	/	/	1.1	/
Cn1cc(-c2nnc(-c3ccccc3)o2)c2ccccc21	/	/	/	2.3*	/
c1ccc(Nc2ccccc2Nc2ccccn2)nc1	3	28	11	1.1	-3
CC(C)(C)C(=O)Nc1ccc(-c2cn3ccsc3n2)cc1	-32	-33	12	0.2	7
c1ccc(CNc2ncnc3ccccc23)cc1	-56	-40	22	1	69*
Cc1cccnc1NC(=O)Nc1ccc(F)cc1	46	98*	-5	1.2	5
COC(=O)c1ccc(C(NC(=O)OCc2ccccc2)/C(C)=C/[C@@H](C)CO)cc1 (some centres undefined)	/	/	/	1.1	/
N#Cc1nc(COc2cccc(Cl)c2)oc1NCc1ccco1	66*	40	1	/	-1
O=C(Nc1ccc2c(c1)OCO2)c1cc(C2CC2)on1	60*	49	-39	1	8
SMILES	RORA act	SF-1 act	HEK293 NFkB inh	MT1-MMP txn act	Jurkat tox 60K
CCCCNC(=O)c1cc(-c2ccc(OC)c(OC)c2)on1	1	0	3	1.1	-2
Brc1ccc(C2=CC(c3cccs3)n3ncnc3N2)cc1 (centres undefined)	/	/	/	1.4	/
O=S(=O)(c1ccc(Oc2ccc(S(=O)(=O)N3CCOCC3)cc2)cc1)N1CCOCC1	0	-21	6	1.2	6
CN(C)c1ccccc1C(=O)c1ccccc1N(C)C	79*	78*	12	1.6	88*
O=C(Nc1cnc2ccccn2c1=O)c1ccc(F)cc1	46	60*	-18	1.4	-3
Cc1ccc(NC(=O)c2c(C)nc(Nc3nc4ccccc4o3)nc2C)cc1	-28	4	3	1.2	-3
Cc1cc2nc3c(c(=O)n2[nH]1)CCCC3	-1	15	17	1.1	/
CCCCOC(=O)C1=C(C)NC2=C(C(=O)CCC2)C1c1cc(OC)ccc1OC (centres undefined)	17	15	8	1	-2
C=CCN(C(=O)c1ccccc1)c1ccc(OC)cc1	16	19	4	/	49*
c1cncc(-c2nc(Oc3ccc(-c4nnco4)cc3)c3c4c(sc3n2)CCCC4)c1	0	-3	-12	1.2	-6
COc1ccccc1NC(=O)Cn1cnc2c(cnn2-c2ccc(C)c(C)c2)c1=O	-1	-9	7	1.1	3
Fc1cnc(N2CCOCC2)nc1N1CCc2ccccc21	6	55*	4	1.2	-4
CC(C)c1ccc(C(=O)CSc2ncn[nH]2)cc1	53*	53*	10	1.4	-8
Cc1cc(N)c(NC2=CC(=O)CC(C)(C)C2)cc1C	70*	9	9	1.1	2
COc1ccc2[nH]c(=O)c(CN(Cc3ccccc3)Cc3nnnn3CC3CCCO3)cc2c1 (centres undefined)	83*	57*	-9	1	-8
Cc1nc2cc(NCc3nc4ccccc4n3Cc3ccccc3)ccc2n1C	50*	23	-12	1.1	9
CCCN1C(=O)/C(=C2\SC(N3CCCCC3)=NC2=O)c2ccccc21	65*	81*	-15	1.6	4
COc1cccc(-c2nc(-c3ccc(NC(=O)c4cccnc4)cc3)no2)c1	51*	55*	-13	1.3	-4
CCOC(=O)N1CCN(C(=O)C2CCCN(c3nc4ccc(OCC)cc4s3)C2)CC1 (centres undefined)	34	-12	-1	1.2	1
Cc1ccc(NC(=O)NC2CCCCC2)cc1Cl	106*	74*	-48	1.3	-6
CC(C)c1cc(C(=O)Nc2cccnc2)no1	61*	30	-9	1.4	7
Oc1ccccc1-c1nnc(SCCN2CCOCC2)n1Cc1ccccc1	-8	-20	28	1.3	78*
CC(=O)c1cccc(NC(=O)NC(C)c2ccncc2)c1 (centres undefined)	-4	-2	18	1.2	-7
COc1ccc(C)cc1Nc1cc(C)nc2nc(C)nn12	30	17	-3	1.1	36*
CCN(CC)S(=O)(=O)c1cc(C(=O)n2cccn2)c(Cl)cc1Cl	-9	5	4	1.1	-1
SMILES	RORA act	SF-1 act	HEK293 NFkB inh	MT1-MMP txn act	Jurkat tox 60K
O=C(c1ccccc1)c1ccc(N2CCCC2)cc1	30	77*	-10	1.4	/
COc1cc(C2C(C#N)=C(C)NC3=C2C(=O)c2ccccc23)cc(OC)c1OC (centres undefined)	-38	-82	43*	0.5	100*
C/C(N)=C(/C#N)C(=O)CSc1nnc(Nc2cccc(C)c2)s1	36	69*	-27	1.6	3
O=C1c2ccccc2S(=O)(=O)N1CCOc1ccccc1	24	1	11	1.3	-4
CCN(CC)c1ccc2cc(C(C)=O)c(=O)oc2c1	/	/	/	1.5	/
c1cncc(-c2noc(-c3cccc4ccccc34)n2)c1	/	/	/	1.4	/
CCOC(=O)Cc1csc(NC(=O)CCCCCN2C(=O)c3cccc4cccc(c34)C2=O)n1	/	/	/	1.1	/
